According to ChEMBL document CHEMBL3098122, “Synthesis, biological activity and structure-activity relationships of new benzoic acid-based protein tyrosine phosphatase inhibitors endowed with insulinomimetic effects in mouse C2C12 skeletal muscle cells” (Eur J Med Chem, 2014):
Active and inactive are the calls of the source. The calls are words filed in the database; no cut-off is given here.

What was measured:
Homo sapiens [1] = organism: Homo sapiens; test: Selectivity ratio of IC50 for human recombinant LMW-PTP IF2 to IC50 for human recombinant LMW-PTP IF1
Homo sapiens [2] = organism: Homo sapiens; test: Selectivity ratio of IC50 for human recombinant LMW-PTP IF2 to IC50 for human recombinant PTP1B
[3] = biological target: T1, Low molecular weight phosphotyrosine protein phosphatase (Homo sapiens, UniProt P24666); test: Inhibition of human recombinant LMW-PTP IF1 expressed in Escherichia coli TB1 using p-nitrophenylphosphate as substrate
T1 sequence (P24666 whole entry): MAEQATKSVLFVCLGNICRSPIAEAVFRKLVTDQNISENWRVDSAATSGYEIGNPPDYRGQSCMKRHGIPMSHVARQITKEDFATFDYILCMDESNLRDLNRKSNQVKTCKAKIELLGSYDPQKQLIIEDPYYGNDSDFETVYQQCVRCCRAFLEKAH

[4] = biological target: T2, Tyrosine-protein phosphatase non-receptor type 1 (Mus musculus) (UniProt P35821); test: Inhibition of PTP1B in mouse C2C12 cells assessed as increase of insulin receptor beta phosphorylation at 25 uM after 90 mins; type: cell-based
T2 sequence (whole entry): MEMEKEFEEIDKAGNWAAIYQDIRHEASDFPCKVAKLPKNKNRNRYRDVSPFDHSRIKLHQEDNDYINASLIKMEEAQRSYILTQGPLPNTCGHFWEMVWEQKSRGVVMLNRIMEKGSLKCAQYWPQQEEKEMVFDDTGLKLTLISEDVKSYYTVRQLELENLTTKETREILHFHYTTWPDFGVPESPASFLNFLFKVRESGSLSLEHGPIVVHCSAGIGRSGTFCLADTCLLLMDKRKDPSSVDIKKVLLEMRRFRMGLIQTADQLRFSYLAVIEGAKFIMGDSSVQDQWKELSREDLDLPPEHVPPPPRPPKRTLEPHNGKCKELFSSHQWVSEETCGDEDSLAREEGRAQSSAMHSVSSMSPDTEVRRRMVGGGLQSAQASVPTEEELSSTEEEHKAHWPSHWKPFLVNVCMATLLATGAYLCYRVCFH
In short: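 Differentiated, 20 h serum-starved C2C12 myotubes exposed to 25 µM compound (DMSO 1.2% final) for 90 min at 37 °C, insulin 10 nM 30 min as positive control; lysates run on SDS-PAGE, Western blot for phospho-insulin receptor β with actin loading control, densitometry; three replicates, p<0.05 versus control.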

[5] = Cytotoxicity against mouse C2C12 cells expressing PTP1B, TC-PTP, LMW-PTP and insulin receptor assessed as cell viability after 2 hrs by MTT assay; type: cell-based; set-up: concentration or dose not given beside the values; settings: read-out: Activity
In short: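 C2C12 myoblasts differentiated 4 days in DMEM with 2% horse serum, serum-starved 20 h; myotubes then given MTT (0.5 mg/ml final) for 2 h at 37 °C, lysed in DMSO, formazan read at 570 nm; three replicates relative to control.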

Homo sapiens [6] = organism: Homo sapiens; test: Selectivity ratio of IC50 for human recombinant LMW-PTP IF1 to IC50 for human recombinant PTP1B
[7] = biological target: T3, Tyrosine-protein phosphatase non-receptor type 2 (Homo sapiens, UniProt P17706); test: Inhibition of TC-PTP (unknown origin) purchased from New England Biolabs using p-nitrophenylphosphate as substrate
T3 sequence (P17706 whole entry): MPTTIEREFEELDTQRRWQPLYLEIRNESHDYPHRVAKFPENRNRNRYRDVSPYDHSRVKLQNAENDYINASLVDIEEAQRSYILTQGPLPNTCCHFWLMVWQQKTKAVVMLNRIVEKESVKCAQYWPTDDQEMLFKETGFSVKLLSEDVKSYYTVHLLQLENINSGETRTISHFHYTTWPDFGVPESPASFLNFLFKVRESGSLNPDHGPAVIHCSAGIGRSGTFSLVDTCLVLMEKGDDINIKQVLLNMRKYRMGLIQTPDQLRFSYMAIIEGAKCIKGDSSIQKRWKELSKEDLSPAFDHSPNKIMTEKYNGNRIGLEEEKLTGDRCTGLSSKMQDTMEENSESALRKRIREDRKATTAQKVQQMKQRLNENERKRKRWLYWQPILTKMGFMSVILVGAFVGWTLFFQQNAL

[8] = biological target: T1, Low molecular weight phosphotyrosine protein phosphatase; test: Inhibition of human recombinant LMW-PTP IF2 expressed in Escherichia coli TB1 using p-nitrophenylphosphate as substrate
[9] = biological target: T4, Tyrosine-protein phosphatase non-receptor type 1 (Homo sapiens, UniProt P18031); test: Inhibition of human recombinant PTP1B expressed in Escherichia coli TB1 using p-nitrophenylphosphate as substrate
T4 sequence (P18031 whole entry): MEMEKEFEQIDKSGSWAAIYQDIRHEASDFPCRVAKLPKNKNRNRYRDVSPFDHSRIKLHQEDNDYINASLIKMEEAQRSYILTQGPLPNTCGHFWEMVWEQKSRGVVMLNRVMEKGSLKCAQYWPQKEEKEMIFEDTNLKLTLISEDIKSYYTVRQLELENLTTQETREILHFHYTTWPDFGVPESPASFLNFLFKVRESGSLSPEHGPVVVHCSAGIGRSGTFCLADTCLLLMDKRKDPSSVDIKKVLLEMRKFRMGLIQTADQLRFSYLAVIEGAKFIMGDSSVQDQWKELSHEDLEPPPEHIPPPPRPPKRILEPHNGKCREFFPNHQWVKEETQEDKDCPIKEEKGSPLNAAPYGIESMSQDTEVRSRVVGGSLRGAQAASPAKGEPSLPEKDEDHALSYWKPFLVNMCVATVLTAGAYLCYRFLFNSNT

[10] = biological target: T5, Tyrosine-protein phosphatase non-receptor type 1 (Homo sapiens) (UniProt P18031); test: Reversible inhibition of human recombinant PTP1B expressed in Escherichia coli TB1 using p-nitrophenylphosphate as substrate assessed as residual activity at 25 times IC50 after 1 hr measured after 400 fold dilution
T5 sequence (whole entry): T4 sequence (P18031 whole entry)
In short: (§1)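 Reversibility: PTP1B preincubated 1 h at 37 °C with at least 25-fold […], DMSO in controls; mixture then diluted 400-fold in assay buffer and residual activity measured on p-nitrophenylphosphate; three replicates, mean ± SE.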

[11] = biological target: T5, Tyrosine-protein phosphatase non-receptor type 1 (Homo sapiens); test: Partial reversible inhibition of human recombinant PTP1B expressed in Escherichia coli TB1 using p-nitrophenylphosphate as substrate assessed as residual activity at 25 times IC50 after 1 hr measured after 400 fold dilution; in short: as §1
[12] = biological target: T2, Tyrosine-protein phosphatase non-receptor type 1 (Mus musculus); test: Inhibition of PTP1B in mouse C2C12 cells assessed as increase of 2-deoxy-D-1,2-[3H]-glucose at 25 uM after 90 mins by beta-scintillation counting; type: cell-based
In short: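 Serum-starved differentiated C2C12 myotubes treated 90 min with 25 µM compound (1.2% DMSO) or 30 min with 10 nM insulin, then 0.1 µCi 2-deoxy-D-[1,2-3H]glucose in Ringer-Hepes for 15 min at 37 °C; cold PBS wash, 0.2 M NaOH lysis, scintillation counting normalized to Bradford protein; three replicates.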

Homo sapiens [13] = organism: Homo sapiens; test: Selectivity ratio of IC50 for TC-PTP (unknown origin) to IC50 for human recombinant PTP1B
In short: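 Commercial T-cell PTP assayed on p-nitrophenylphosphate at 37 °C, pH 7.0 β,β-dimethylglutarate buffer with 1 mM EDTA and 5 mM DTT; stopped with 1 M KOH, absorbance at 400 nm; IC50 from ratio of activity with and without inhibitor versus inhibitor concentration. Ratio lines pair this with recombinant human PTP1B measured the same way.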

[14] = biological target: T4, Tyrosine-protein phosphatase non-receptor type 1; test: Mixed type inhibition of human recombinant PTP1B expressed in Escherichia coli TB1 using p-nitrophenylphosphate as substrate by Double reciprocal plot analysis
In short: (§2)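 PTP1B (human, GST fusion from pGEX-2T in E. coli TB1, thrombin-cleaved, gel-filtered) assayed at 37 °C, pH 7.0 β,β-dimethylglutarate buffer with 1 mM EDTA and 5 mM DTT, p-nitrophenylphosphate at seven final concentrations (0.5–25 mM) with increasing inhibitor; KOH-stopped, A400. Inhibition type from double reciprocal plots; Ki from apparent Km vs inhibitor concentration; triplicate initial rates.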

[15] = biological target: T4, Tyrosine-protein phosphatase non-receptor type 1; test: Competitive inhibition of human recombinant PTP1B expressed in Escherichia coli TB1 using p-nitrophenylphosphate as substrate by Double reciprocal plot analysis; in short: as §2

SMILES	Ratio IC50 (Homo sapiens [1])	Ratio IC50 (Homo sapiens [2])	IC50 [3]	inhibition [4]	Ratio IC50 (Homo sapiens [6])	IC50 [7]	IC50 [8]	IC50 [9]	Activity [10]	Activity [11]	inhibition [12]	Ratio IC50 (Homo sapiens [13])	Ki [14]	Ki [15]	viability at 2 h [5]
O=C(O)c1ccc(CN2C(=O)S/C(=C\c3ccc(OCc4ccccc4)c(F)c3)C2=O)cc1	> 2	> 2	34.3 µM	Active	> 2	10.8 µM	> 50 µM	7.5 µM	80%	–	–	–	–	–	≥ 80%
O=C(O)c1ccc(CN2C(=O)/C(=C/c3cccc(OCCc4ccccc4)c3)S/C2=N\c2ccccc2)cc1	> 2	> 2	10.9 µM	–	> 2	1.9 µM	26.8 µM	4.6 µM	–	50%	inactive	–	–	–	≥ 80%
COc1cc(/C=C2\S/C(=N\c3ccccc3)N(Cc3ccc(C(=O)O)cc3)C2=O)ccc1OCc1ccccc1	> 2	> 2	4.5 µM	–	> 2	5.1 µM	10 µM	1.6 µM	80%	–	inactive	2	–	–	≥ 80%
COc1ccc(/C=C2\SC(=O)N(Cc3ccc(C(=O)O)cc3)C2=O)cc1OCCc1ccccc1	> 2	–	> 50 µM	Active	–	16.9 µM	> 50 µM	24.6 µM	80%	–	–	–	–	–	≥ 80%
O=C(O)c1ccc(CN2C(=O)S/C(=C\c3ccc(OCCc4ccccc4)cc3)C2=O)cc1	> 2	> 2	20.1 µM	–	> 2	5.9 µM	> 50 µM	2.6 µM	80%	–	–	2	2.3 µM	–	≥ 80%
COc1cc(/C=C2\S/C(=N\c3ccccc3)N(Cc3ccc(C(=O)O)cc3)C2=O)ccc1OCCc1ccccc1	> 2	> 2	10.7 µM	Active	> 2	3.4 µM	19.7 µM	2.8 µM	80%	–	–	–	1.5 µM	–	≥ 80%
COc1cc(/C=C2\SC(=O)N(Cc3ccc(C(=O)O)cc3)C2=O)ccc1OCc1ccccc1	> 2	> 2	10.3 µM	Active	> 2	3.5 µM	> 50 µM	4.6 µM	80%	–	–	–	–	–	≥ 80%
COc1ccc(/C=C2\S/C(=N\c3ccccc3)N(Cc3ccc(C(=O)O)cc3)C2=O)cc1OCCc1ccccc1	> 2	> 2	17.2 µM	Active	> 2	4.3 µM	> 50 µM	1.7 µM	80%	–	–	2	–	1.5 µM	≥ 80%
O=C(O)c1ccc(CN2C(=O)/C(=C/c3ccc(OCc4ccccc4)c(F)c3)S/C2=N\c2ccccc2)cc1	> 2	> 2	3.3 µM	Active	> 2	0.8 µM	15.5 µM	2.2 µM	–	50%	Active	–	–	–	≥ 80%

Further molecules by falling IC50 [3], results first:

Ratio IC50 (Homo sapiens [1])	Ratio IC50 (Homo sapiens [2])	IC50 [3]	inhibition [4]	Ratio IC50 (Homo sapiens [6])	IC50 [7]	IC50 [8]	IC50 [9]	Activity [10]	Activity [11]	inhibition [12]	Ratio IC50 (Homo sapiens [13])	Ki [14]	Ki [15]	SMILES	viability at 2 h [5]
> 2	> 2	22.3 µM	Active	> 2	12.7 µM	> 50 µM	4 µM	80%	–	–	2	–	–	COc1ccc(/C=C2\SC(=O)N(Cc3ccc(C(=O)O)cc3)C2=O)cc1OCc1ccccc1	≥ 80%
> 2	> 2	20.1 µM	–	> 2	7.3 µM	> 50 µM	9.5 µM	80%	–	Active	–	–	–	O=C(O)c1ccc(CN2C(=O)S/C(=C\c3cccc(OCCc4ccccc4)c3)C2=O)cc1	60%
> 2	> 2	9.1 µM	–	> 2	4 µM	> 50 µM	3.9 µM	–	50%	–	–	–	–	COc1ccc(/C=C2\S/C(=N\c3ccccc3)N(Cc3ccc(C(=O)O)cc3)C2=O)cc1OCc1ccccc1	≥ 80%
> 2	> 2	4 µM	Active	> 2	0.7 µM	8.9 µM	1.5 µM	–	50%	–	–	0.5 µM	–	O=C(O)c1ccc(CN2C(=O)/C(=C/c3ccc(OCCc4ccccc4)cc3)S/C2=N\c2ccccc2)cc1	≥ 80%
